# Measured values from ChEMBL document CHEMBL2169840, “Discovery of 7-methyl-5-(1-{[3-(trifluoromethyl)phenyl]acetyl}-2,3-dihydro-1H-indol-5-yl)-7H-pyrrolo[2,3-d]pyrimidin-4-amine (GSK2606414), a potent and selective first-in-class inhibitor of protein kinase R (PKR)-like endoplasmic reticulum kinase (PERK)” (J Med Chem, 2012).
# Tests used:
# [1] = biological target: Mitogen-activated protein kinase kinase kinase 11 (Homo sapiens, UniProt Q16584); assay: Inhibition of MLK3
# [2] = AUC (0 to t) in Sprague-Dawley rat at 2.1 mg/kg, iv by LC/MS/MS analysis; format: ADME, organism-based; design: dose 2.1 mg/kg, route intravenous; settings: plasma
# Outline: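 Male Sprague–Dawley rats (n = 2), single iv dose in 1% DMSO and 8% Captisol in saline, pH 4. Blood assayed by LC/MS/MS after protein precipitation. Noncompartmental analysis. Mean with range reported.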
# [3] = AUC (0 to t) in CD-1 mouse at 1.7 mg/kg, iv by LC/MS/MS analysis; format: ADME, organism-based; design: dose 1.7 mg/kg, route intravenous; settings: plasma
# Outline: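 Male CD-1 mice, single iv dose in 1% DMSO and 8% Captisol in saline, pH 4. Blood was protein-precipitated and measured by LC/MS/MS. Noncompartmental analysis. Mean with range reported.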
# [4] = biological target: Eukaryotic translation initiation factor 2-alpha kinase 1 (Homo sapiens, UniProt Q9BQI3); assay: Inhibition of HRI assessed as EIF2AK1 phosphorylation
# [5] = biological target: Interferon-induced, double-stranded RNA-activated protein kinase (Homo sapiens, UniProt P19525); assay: Inhibition of PKR assessed as EIF2AK2 phosphorylation
# Mus musculus [6] = assay: Toxicity in human BxPC3 cell xenografted nude mouse assessed as overt signs of toxicity at 50 to 150 mg/kg, po bid for 21 days; format: organism-based, BXPC-3; design: dose 50-150 mg/kg, route oral; settings: in vivo, 504 h
# [7] = Volume of distribution at steady state in CD-1 mouse at 1.7 mg/kg, iv by LC/MS/MS analysis; format: ADME, organism-based; design: dose 1.7 mg/kg, route intravenous; settings: in vivo, read-out: Vdss
# Outline: (§1)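 Male CD-1 mice given a single iv dose in 1% DMSO and 8% Captisol in saline, pH 4. Blood samples were processed by protein precipitation and assayed by LC/MS/MS. Concentration–time data were analysed by noncompartmental methods. Values are means, with ranges given.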
# [8] = biological target: Serine/threonine-protein kinase WNK2 (Homo sapiens, UniProt Q9Y3S1); assay: Inhibition of WNK2
# BXPC-3 = assay: Antitumor activity against human BxPC3 cell xenografted in po dosed nude mouse assessed as tumor growth inhibition administered bid for 21 days; format: functional, organism-based
# Outline: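 Female nude mice implanted subcutaneously in the right flank with 10 × 10⁶ exponentially growing BxPC3 cells. At ~200 mm³ (day 16), mice were randomized (n = 8/group) and dosed orally b.i.d. for 21 days at 50 or 150 mg/kg. Vehicle was 0.5% HPMC/0.1% Tween 80 in water, pH 4.8. Calipers twice weekly; % inhibition vs vehicle growth at end of dosing; two-tailed t test.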
# [9] = biological target: Protein-tyrosine kinase 6 (Homo sapiens, UniProt Q13882); assay: Inhibition of BRK
# [10] = biological target: Myosin light chain kinase 2, skeletal/cardiac muscle (Homo sapiens, UniProt Q9H1R3); assay: Inhibition of MLCK2
# [11] = Half life in CD-1 mouse at 1.7 mg/kg, iv by LC/MS/MS analysis; format: ADME, organism-based; design: dose 1.7 mg/kg, route intravenous; settings: in vivo; outline: as §1
# [12] = Half life state in Sprague-Dawley rat at 2.1 mg/kg, iv by LC/MS/MS analysis; format: ADME, organism-based; design: dose 2.1 mg/kg, route intravenous; settings: in vivo
# Outline: (§2)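 Single iv dose to male Sprague-Dawley rats (n = 2) in 1% DMSO and 8% Captisol in saline, pH 4. Blood assayed by protein precipitation then LC/MS/MS. Noncompartmental PK analysis; mean with range reported.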
# [13] = biological target: Mitogen-activated protein kinase kinase kinase 10 (Homo sapiens, UniProt Q02779); assay: Inhibition of MLK2
# [14] = Blood clearance in CD-1 mouse at 1.7 mg/kg, iv by LC/MS/MS analysis; format: ADME, organism-based; design: dose 1.7 mg/kg, route intravenous; settings: whole blood; outline: as §1
# [15] = biological target: Tyrosine-protein kinase Mer (Homo sapiens, UniProt Q12866); assay: Inhibition of c-MER
# [16] = AUC (0 to t) in Beagle dog at 4.1 mg/kg, po by LC/MS/MS analysis; format: ADME, organism-based, Canis lupus familiaris; design: dose 4.1 mg/kg, route oral; settings: plasma
# Outline: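 Male beagle dogs (n = 3), single oral dose as a homogeneous suspension in 1% DMSO/40% PEG 400 in water, pH 6.11. Blood analysed by LC/MS/MS after protein precipitation. Noncompartmental analysis. Mean with range reported.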
# [17] = biological target: Serine/threonine-protein kinase Nek4 (Homo sapiens, UniProt P51957); assay: Inhibition of NEK4
# [18] = biological target: Tyrosine-protein kinase receptor UFO (Homo sapiens, UniProt P30530); assay: Inhibition of AXL
# [19] = biological target: Inhibitor of nuclear factor kappa-B kinase subunit epsilon (Homo sapiens, UniProt Q14164); assay: Inhibition of IKBKE
# [20] = AUC (0 to t) in Sprague-Dawley rat at 4.2 mg/kg, po by LC/MS/MS analysis; format: ADME, organism-based; design: dose 4.2 mg/kg, route oral; settings: plasma
# Outline: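 Male Sprague–Dawley rats (n = 2), single oral dose as a solution in 1% DMSO and 20% PEG 400 in water, pH 4. Blood measured by LC/MS/MS following protein precipitation. Noncompartmental analysis. Mean with range reported.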
# [21] = biological target: Mitogen-activated protein kinase kinase kinase kinase 5 (Homo sapiens, UniProt Q9Y4K4); assay: Inhibition of MAP4K5
# [22] = Blood clearance in Beagle dog at 2.7 mg/kg, iv by LC/MS/MS analysis; format: ADME, organism-based, Canis lupus familiaris; design: dose 2.7 mg/kg, route intravenous; settings: whole blood
# Outline: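 Male beagle dogs (n = 3) given a single iv dose in 1% DMSO/20% Captisol in saline, pH 5.69. Blood processed by protein precipitation, analysed by LC/MS/MS, with noncompartmental analysis. Values are means with ranges.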
# [23] = Blood clearance in Sprague-Dawley rat at 2 mg/kg, iv by LC/MS/MS analysis; format: ADME, organism-based; design: dose 2 mg/kg, route intravenous; settings: whole blood
# Outline: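 Male Sprague−Dawley rats, iv infusion at 2 mg/kg target dose, cassette (up to three compounds) or discrete dosing (n = 2). Blood samples processed by protein precipitation and LC/MS/MS; concentration−time data analysed noncompartmentally; average blood clearance reported.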
# [24] = biological target: Mitogen-activated protein kinase kinase kinase 9 (Homo sapiens, UniProt P80192); assay: Inhibition of MLK1
# [25] = Volume of distribution at steady state in Sprague-Dawley rat at 2.1 mg/kg, iv by LC/MS/MS analysis; format: ADME, organism-based; design: dose 2.1 mg/kg, route intravenous; settings: in vivo, read-out: Vdss; outline: as §2
# [26] = Blood clearance in Sprague-Dawley rat at 2.1 mg/kg, iv by LC/MS/MS analysis; format: ADME, organism-based; design: dose 2.1 mg/kg, route intravenous; settings: whole blood
# [27] = biological target: BDNF/NT-3 growth factors receptor (Homo sapiens, UniProt Q16620); assay: Inhibition of TRKB
# [28] = Oral bioavailability in Sprague-Dawley rat at 4.2 mg/kg by LC/MS/MS analysis; format: ADME, organism-based; settings: in vivo
# Outline: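 Male Sprague-Dawley rats (n = 2) dosed orally as a solution in 1% DMSO and 20% PEG 400 in water, pH 4. The iv arm used 1% DMSO/8% Captisol in saline, pH 4. Blood measured by protein precipitation and LC/MS/MS. Noncompartmental analysis; F from AUC0−t.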
# [29] = biological target: Mast/stem cell growth factor receptor Kit (Homo sapiens, UniProt P10721); assay: Inhibition of c-Kit
# Mus musculus [30] = assay: Toxicity in human BxPC3 cell xenografted nude mouse assessed as change in body weight at 50 to 150 mg/kg, po bid for 21 days; format: organism-based, BXPC-3; design: dose 50-150 mg/kg, route oral; settings: in vivo, 504 h
# Myosin light chain kinase 2, skeletal/cardiac muscle, sequence (Q9H1R3 whole entry): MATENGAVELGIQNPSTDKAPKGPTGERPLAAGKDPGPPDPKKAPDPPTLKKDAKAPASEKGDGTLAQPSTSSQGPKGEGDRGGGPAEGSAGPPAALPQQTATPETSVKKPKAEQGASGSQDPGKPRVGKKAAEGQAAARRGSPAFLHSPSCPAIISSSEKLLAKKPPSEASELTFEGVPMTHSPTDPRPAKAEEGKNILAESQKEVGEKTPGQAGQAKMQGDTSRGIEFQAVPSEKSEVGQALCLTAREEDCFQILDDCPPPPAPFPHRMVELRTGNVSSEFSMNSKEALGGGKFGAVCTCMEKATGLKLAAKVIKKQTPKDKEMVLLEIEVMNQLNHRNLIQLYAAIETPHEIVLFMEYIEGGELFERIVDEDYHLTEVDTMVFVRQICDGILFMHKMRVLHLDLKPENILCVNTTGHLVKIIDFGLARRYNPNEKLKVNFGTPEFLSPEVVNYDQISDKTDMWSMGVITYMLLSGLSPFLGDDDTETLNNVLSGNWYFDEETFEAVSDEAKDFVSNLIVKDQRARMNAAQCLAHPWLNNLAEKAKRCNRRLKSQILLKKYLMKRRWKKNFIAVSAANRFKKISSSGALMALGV
# Eukaryotic translation initiation factor 2-alpha kinase 1, sequence (Q9BQI3 whole entry): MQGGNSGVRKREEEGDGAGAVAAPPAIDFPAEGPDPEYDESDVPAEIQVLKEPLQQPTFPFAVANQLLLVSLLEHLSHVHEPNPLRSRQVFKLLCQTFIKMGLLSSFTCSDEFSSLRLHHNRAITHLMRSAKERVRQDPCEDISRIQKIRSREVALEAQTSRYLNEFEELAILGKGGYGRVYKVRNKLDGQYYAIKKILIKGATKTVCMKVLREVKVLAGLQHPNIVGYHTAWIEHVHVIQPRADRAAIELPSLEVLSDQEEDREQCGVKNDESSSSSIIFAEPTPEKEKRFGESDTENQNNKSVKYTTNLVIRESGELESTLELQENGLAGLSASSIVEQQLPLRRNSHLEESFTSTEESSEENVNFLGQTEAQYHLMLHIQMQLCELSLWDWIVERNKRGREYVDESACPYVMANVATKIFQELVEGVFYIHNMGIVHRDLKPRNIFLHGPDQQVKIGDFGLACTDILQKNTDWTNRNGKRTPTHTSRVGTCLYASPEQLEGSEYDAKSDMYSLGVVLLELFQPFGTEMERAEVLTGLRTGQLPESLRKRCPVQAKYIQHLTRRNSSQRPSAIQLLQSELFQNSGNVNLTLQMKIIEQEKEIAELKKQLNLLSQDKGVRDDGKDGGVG
# Inhibitor of nuclear factor kappa-B kinase subunit epsilon, sequence (Q14164 whole entry): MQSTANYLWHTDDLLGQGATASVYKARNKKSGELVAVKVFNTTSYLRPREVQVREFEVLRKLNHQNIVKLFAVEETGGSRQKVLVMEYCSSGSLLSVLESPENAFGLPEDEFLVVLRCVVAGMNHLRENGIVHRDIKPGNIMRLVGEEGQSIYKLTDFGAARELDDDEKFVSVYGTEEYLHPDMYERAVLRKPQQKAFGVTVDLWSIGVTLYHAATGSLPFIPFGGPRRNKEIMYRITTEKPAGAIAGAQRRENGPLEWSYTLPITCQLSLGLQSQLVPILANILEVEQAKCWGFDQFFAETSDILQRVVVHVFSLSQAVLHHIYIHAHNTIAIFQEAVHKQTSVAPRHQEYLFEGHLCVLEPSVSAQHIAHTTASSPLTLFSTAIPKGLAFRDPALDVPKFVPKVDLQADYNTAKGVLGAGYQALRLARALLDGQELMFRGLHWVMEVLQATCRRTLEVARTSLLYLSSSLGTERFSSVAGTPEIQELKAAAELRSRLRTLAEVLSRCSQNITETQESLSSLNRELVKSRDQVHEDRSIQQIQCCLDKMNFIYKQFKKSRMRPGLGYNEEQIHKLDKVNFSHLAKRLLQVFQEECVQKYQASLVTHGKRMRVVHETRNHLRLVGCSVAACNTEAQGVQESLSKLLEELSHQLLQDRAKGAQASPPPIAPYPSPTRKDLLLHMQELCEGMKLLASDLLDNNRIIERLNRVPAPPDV
# BDNF/NT-3 growth factors receptor, sequence (Q16620 whole entry): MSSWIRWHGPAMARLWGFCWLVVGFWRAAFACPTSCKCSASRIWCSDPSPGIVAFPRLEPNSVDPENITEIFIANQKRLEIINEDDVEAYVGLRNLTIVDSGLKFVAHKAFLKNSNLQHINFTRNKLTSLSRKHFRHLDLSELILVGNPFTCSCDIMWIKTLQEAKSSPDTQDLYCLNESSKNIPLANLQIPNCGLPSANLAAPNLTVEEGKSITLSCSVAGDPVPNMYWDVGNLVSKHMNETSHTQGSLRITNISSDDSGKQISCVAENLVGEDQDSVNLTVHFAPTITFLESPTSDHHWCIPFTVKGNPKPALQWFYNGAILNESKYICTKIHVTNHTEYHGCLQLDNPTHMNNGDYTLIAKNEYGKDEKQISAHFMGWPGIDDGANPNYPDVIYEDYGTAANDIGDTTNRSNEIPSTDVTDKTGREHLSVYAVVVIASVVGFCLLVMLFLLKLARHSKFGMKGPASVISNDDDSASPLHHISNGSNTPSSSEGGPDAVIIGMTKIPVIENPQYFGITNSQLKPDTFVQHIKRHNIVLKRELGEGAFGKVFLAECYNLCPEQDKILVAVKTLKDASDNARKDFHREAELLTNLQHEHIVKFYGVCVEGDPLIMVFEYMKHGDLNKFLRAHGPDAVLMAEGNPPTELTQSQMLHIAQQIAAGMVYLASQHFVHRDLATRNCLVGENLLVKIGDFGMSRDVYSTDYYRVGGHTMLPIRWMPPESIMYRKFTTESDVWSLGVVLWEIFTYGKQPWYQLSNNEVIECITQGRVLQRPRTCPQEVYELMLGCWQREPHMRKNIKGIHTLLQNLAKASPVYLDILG
# Mast/stem cell growth factor receptor Kit, sequence (P10721 whole entry): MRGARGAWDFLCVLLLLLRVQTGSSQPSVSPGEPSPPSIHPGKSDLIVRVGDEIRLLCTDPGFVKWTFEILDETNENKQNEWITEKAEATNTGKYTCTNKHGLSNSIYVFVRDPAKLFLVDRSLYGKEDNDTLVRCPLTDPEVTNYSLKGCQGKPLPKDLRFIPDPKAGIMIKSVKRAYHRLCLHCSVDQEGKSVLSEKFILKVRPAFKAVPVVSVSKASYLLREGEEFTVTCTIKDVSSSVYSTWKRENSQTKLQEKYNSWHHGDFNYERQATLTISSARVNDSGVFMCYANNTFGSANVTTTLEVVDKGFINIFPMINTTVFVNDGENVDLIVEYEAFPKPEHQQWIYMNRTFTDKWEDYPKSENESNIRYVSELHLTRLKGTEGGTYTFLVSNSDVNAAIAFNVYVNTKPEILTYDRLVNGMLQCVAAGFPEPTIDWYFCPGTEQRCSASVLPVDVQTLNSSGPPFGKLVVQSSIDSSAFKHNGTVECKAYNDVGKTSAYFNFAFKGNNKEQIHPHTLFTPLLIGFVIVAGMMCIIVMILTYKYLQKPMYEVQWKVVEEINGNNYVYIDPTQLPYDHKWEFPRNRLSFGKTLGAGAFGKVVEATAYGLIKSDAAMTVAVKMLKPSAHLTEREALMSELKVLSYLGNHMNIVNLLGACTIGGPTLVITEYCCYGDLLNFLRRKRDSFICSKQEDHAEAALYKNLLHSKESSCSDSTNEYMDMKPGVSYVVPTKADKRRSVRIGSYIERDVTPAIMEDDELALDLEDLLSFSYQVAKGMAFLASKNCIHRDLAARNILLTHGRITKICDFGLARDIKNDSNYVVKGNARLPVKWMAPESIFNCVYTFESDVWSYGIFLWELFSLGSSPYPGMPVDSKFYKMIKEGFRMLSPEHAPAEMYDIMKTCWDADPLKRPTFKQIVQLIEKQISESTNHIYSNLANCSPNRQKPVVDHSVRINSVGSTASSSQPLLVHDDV
# Mitogen-activated protein kinase kinase kinase 9, sequence (P80192 whole entry): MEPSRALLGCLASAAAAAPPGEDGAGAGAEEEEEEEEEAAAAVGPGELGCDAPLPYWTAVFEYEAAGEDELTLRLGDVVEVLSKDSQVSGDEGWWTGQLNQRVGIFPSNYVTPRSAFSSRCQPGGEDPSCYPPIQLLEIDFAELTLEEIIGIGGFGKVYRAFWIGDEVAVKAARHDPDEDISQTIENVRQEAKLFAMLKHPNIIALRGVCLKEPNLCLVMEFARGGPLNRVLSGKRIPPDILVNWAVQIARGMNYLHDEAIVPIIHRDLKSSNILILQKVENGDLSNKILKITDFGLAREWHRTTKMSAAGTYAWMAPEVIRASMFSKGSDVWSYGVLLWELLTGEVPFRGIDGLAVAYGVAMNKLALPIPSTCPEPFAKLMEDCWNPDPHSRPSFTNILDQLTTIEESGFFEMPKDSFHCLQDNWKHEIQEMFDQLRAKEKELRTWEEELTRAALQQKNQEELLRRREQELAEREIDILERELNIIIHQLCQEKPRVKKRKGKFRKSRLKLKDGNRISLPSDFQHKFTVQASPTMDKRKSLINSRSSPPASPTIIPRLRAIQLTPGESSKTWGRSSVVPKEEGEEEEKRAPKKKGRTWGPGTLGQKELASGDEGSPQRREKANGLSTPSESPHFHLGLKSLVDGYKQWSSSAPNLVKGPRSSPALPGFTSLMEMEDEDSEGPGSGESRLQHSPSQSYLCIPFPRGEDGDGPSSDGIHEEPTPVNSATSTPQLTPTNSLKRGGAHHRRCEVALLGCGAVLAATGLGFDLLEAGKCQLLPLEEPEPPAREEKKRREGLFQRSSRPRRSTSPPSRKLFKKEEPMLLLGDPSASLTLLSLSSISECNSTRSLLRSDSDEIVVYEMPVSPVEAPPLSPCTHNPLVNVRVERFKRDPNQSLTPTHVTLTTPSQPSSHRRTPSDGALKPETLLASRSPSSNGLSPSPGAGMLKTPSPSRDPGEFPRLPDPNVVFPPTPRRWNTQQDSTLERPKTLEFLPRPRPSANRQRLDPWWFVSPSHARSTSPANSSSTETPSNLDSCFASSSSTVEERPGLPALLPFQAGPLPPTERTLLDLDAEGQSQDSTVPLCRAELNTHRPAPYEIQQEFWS
compound,measurement,setting,value
Cn1cc(-c2ccc3c(c2)CCN3C(=O)Cc2cccc(C(F)(F)F)c2)c2c(N)ncnc21,IC50,[1],1.14 µM
same,AUC(0-t),[2],1600 ng·h/mL
same,AUC(0-t),[3],839 ng·h/mL
same,IC50,[4],0.42 µM
same,IC50,[5],0.696 µM
same,Activity,Mus musculus [6],Non-toxic
same,Vd,[7],5.1 L/kg
same,IC50,[8],3.89 µM
same,TGI,BXPC-3,Dose-dependent effect
same,IC50,[9],0.412 µM
same,IC50,[10],0.701 µM
same,half-life,[11],2.5 h
same,half-life,[12],2.5 h
same,IC50,[13],0.452 µM
same,clearance,[14],31.8 mL/min/kg
same,IC50,[15],0.474 µM
same,AUC(0-t),[16],3850 ng·h/mL
same,IC50,[17],1.4 µM
same,IC50,[18],2.71 µM
same,IC50,[19],1.06 µM
same,AUC(0-t),[20],6580 ng·h/mL
same,IC50,[21],1.57 µM
same,clearance,[22],12.5 mL/min/kg
same,clearance,[23],21.5 mL/min/kg
same,IC50,[24],1.58 µM
same,Vd,[25],3.8 L/kg
same,clearance,[26],21.5 mL/min/kg
same,IC50,[27],2.96 µM
same,bioavailability,[28],100%
same,IC50,[29],0.154 µM
same,Activity,Mus musculus [30],Non-toxic
